Data: ChEMBL document CHEMBL3808351, “Synthesis, biological evaluation, and physicochemical property assessment of 4-substituted 2-phenylaminoquinazolines as Mer tyrosine kinase inhibitors” (Bioorg Med Chem, 2016)
≈ marks a conversion by molar mass, not a printed value.

Columns and labels:
[1] = biological target: T1, Tyrosine-protein kinase Mer (Homo sapiens, UniProt Q12866); experiment: Inhibition of MERTK (unknown origin) using EFPIYDFLPAKKK-CONH2 as substrate and ATP after 180 mins by microfluidic capillary electrophoresis method
T1 sequence (Q12866 whole entry): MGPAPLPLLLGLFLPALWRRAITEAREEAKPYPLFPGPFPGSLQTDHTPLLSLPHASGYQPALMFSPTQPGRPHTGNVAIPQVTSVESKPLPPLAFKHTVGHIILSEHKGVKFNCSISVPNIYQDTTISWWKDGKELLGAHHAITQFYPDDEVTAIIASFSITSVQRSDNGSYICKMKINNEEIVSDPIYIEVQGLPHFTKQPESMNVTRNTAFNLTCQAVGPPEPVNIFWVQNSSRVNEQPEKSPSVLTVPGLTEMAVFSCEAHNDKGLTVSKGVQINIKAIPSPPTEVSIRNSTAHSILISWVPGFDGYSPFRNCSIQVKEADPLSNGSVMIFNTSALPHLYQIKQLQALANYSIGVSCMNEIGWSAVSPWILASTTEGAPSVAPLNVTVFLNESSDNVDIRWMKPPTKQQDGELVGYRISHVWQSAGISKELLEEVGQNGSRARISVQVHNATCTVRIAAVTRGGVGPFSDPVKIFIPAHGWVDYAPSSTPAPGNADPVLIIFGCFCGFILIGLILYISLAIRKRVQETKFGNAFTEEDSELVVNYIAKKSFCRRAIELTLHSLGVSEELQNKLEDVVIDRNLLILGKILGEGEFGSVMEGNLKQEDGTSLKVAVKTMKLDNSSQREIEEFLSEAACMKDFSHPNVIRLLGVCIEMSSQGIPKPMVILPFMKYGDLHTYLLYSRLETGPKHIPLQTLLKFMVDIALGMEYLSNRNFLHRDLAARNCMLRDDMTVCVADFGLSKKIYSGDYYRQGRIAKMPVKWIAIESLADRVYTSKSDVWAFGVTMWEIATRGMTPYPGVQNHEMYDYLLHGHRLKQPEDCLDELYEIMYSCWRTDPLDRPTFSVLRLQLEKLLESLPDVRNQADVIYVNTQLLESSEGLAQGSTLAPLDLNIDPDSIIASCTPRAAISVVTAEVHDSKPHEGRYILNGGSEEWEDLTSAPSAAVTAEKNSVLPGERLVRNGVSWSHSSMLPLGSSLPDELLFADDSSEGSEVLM

[2] = n-octanol-water partition co-efficient, log P of the compound after 24 hrs by HPLC analysis; assay type: physicochemical
[3] = Solubility of the compound in phosphate buffer at pH 7.4 by HPLC-UV method; assay type: physicochemical
How it was run: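 Compound stock was 10 mg/mL in DMSO. It was diluted into pH 7.4 phosphate buffer to a final 1% DMSO and stirred 4 h at room temperature, then spun at 10,000 rpm for 5 min. The saturated supernatant was read by HPLC-UV at 254 nm on a C18 column with a MeOH/water gradient. Concentration was taken from an acetonitrile standard curve spanning 0.20–50 µg/mL. Samples were run in triplicate.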

[4] = Antiproliferative activity against human DU145 cells after 48 hrs by SRB method; assay type: functional; details: DU-145, 48 h
A549 = experiment: Antiproliferative activity against human A549 cells after 48 hrs by SRB method; assay type: functional; details: A549, 48 h
[5] = Antiproliferative activity against human KBVIN cells after 48 hrs by SRB method; assay type: functional
KB = experiment: Antiproliferative activity against human KB cells after 48 hrs by SRB method; assay type: functional

IC50 [1] | logP [2] | solubility [3] | SMILES | further results
 | > 5 | 1.54 µg/mL (≈ 4.78 µM) | Fc1ccc(Nc2nc(NC3CCCC3)c3ccccc3n2)cc1 | 
 | 3.95 | 3.1 µg/mL (≈ 9.68 µM) | Oc1ccc(Nc2nc(NC3CCCC3)c3ccccc3n2)cc1 | 
 | > 5 | 1.11 µg/mL (≈ 3.19 µM) | COc1ccc(N(C)c2nc(NC3CCCC3)c3ccccc3n2)cc1 | 
 | 3.21 | 6.61 µg/mL (≈ 23.6 µM) | CNc1nc(Nc2ccc(OC)cc2)nc2ccccc12 | 
> 30 µM |  |  | N#Cc1ccc(Nc2nc(NC3CCCC3)c3ccccc3n2)cc1 | GI50 [4]: > 31.3 µM; GI50 (A549): > 31.3 µM
 | > 5 | 10.4 µg/mL (≈ 31.1 µM) | COc1ccc(Nc2nc(NC3CCCC3)c3ccccc3n2)cc1 | 
 | > 5 | 4.36 µg/mL (≈ 14.1 µM) | CCCNc1nc(Nc2ccc(OC)cc2)nc2ccccc12 | 

Second part, the molecule before the results:

SMILES | IC50 [1] | logP [2] | solubility [3] | further results
Fc1ccc(Nc2nc(N3CCOCC3)c3ccccc3n2)cc1 | > 30 µM |  |  | 
COc1ccc(N(C)c2nc(N3CCOCC3)c3ccccc3n2)cc1 | > 30 µM |  |  | 
COc1ccc(Nc2nc(NCCCO)c3ccccc3n2)cc1 |  | 2.54 | 95.6 µg/mL (≈ 295 µM) | 
CCCNc1nc(N(C)c2ccc(OC)cc2)nc2ccccc12 |  | > 5 | 3.43 µg/mL (≈ 10.6 µM) | 
COc1ccc(N(C)c2nc(NCC3CCOCC3)c3ccccc3n2)cc1 | > 30 µM |  |  | 
Nc1ccc(Nc2nc(NCCCO)c3ccccc3n2)cc1 | > 30 µM |  |  | GI50 [4]: 20.8 µM; GI50 (A549): 17.1 µM
N#Cc1ccc(Nc2nc(NCCCO)c3ccccc3n2)cc1 |  | 2.84 | 7.52 µg/mL (≈ 23.5 µM) | 
OCCCNc1nc(Nc2ccc(F)cc2)nc2ccccc12 | > 30 µM |  |  | GI50 [4]: 20.6 µM; GI50 (A549): 19.3 µM
Nc1ccc(Nc2nc(N3CCOCC3)c3ccccc3n2)cc1 | > 30 µM |  |  | 
CC(=O)O[C@H]1C(=O)[C@@]2(C)[C@H]([C@H](OC(=O)c3ccccc3)[C@]3(O)C[C@H](OC(=O)[C@H](O)[C@@H](NC(=O)c4ccccc4)c4ccccc4)C(C)=C1C3(C)C)[C@]1(OC(C)=O)CO[C@@H]1C[C@@H]2O [PACLITAXEL] |  |  |  | GI50 [5]: 0.948 µM; GI50 (KB): 0.0026 µM; GI50 (A549): 0.0049 µM
